Data on five compounds can be found in ChEMBL document CHEMBL1122821, “Synthesis and some pharmacological properties of 18 potent O-alkyltyrosine-substituted antagonists of the vasopressor responses to arginine-vasopressin” (J Med Chem, 1985).

Starred links: 1 amine or outer side, 2 acyl side, 3 side chain; linkers in the order of their positions; H or OH if unused. Positions of bridges follow the written chain, without caps; N, C: chain ends. Non-standard residues stand in square brackets, D forms with d. Residues, ends and D or L forms follow the SMILES beside them. X2 = O=C(CC1(S[*:2])CCCCC1)[*:1]

For assay [1], the species on record is Rattus norvegicus. Briefly: In vitro anti-oxytocic potency was evaluated in the presence of 0.5 mM of Mg2+. It counts as functional. The following applies: read-out: pA2 (converted). The method in brief: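 Isolated rat uterus in medium containing 0.5 mM Mg2+. USP posterior pituitary reference standard used as agonist. In vitro pA2 values were derived as in Bankowski et al.; means ± SE.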

The species entered for assay [2] is Rattus norvegicus. Briefly: Antidiuretic activity was evaluated for the compound in rats under ethanol anesthesia; antagonist. It counts as functional, Urine. The method in brief: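 Rats under ethanol anesthesia, with USP posterior pituitary reference standard as agonist. Each peptide was given at a high and a low dose, bracketing the dose that cuts the response to 2x units of agonist to the 1x-unit response. Effective dose (nmol/kg) was interpolated on a log scale. In vivo pA2 = −log(effective dose / 67 mL/kg). Means ± SE of at least four estimates.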

For assay [3], the species on record is Rattus norvegicus. Nature of the assay: In vitro anti-oxytocic potency was evaluated in the absence of Mg2+. It counts as functional. The following applies: read-out: pA2 (converted). The method in brief:
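Isolated rat uterus in medium containing no Mg2+. USP posterior pituitary reference standard used as agonist. In vitro pA2 values were derived as in Bankowski et al.; means ± SE.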

Assay [4] concerns Rattus norvegicus. Nature of the assay: In vivo anti-vasopressor activity measured as the negative logarithm of the effective dose / the estimated volume of distribution (67 mL/kg). The conditions noted are these: read-out: pA2 (converted). It counts as ADME, organism-based. The method in brief:
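Rats treated with phenoxybenzamine under urethane anesthesia. Pressor responses to the USP posterior pituitary standard were given intravenously. Effective dose (nmol/kg) was interpolated on a log scale; means ± SE of at least four estimates. pA2 = −log(effective dose / 67 mL/kg).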

The subject of assay [5] is Rattus norvegicus. Nature of the assay: In vivo antidiuretic activity in rats under ethanol anesthesia. It counts as functional, Urine. The method in brief:
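Rats under ethanol anesthesia, with the USP posterior pituitary reference standard as reference. Agonistic activity is expressed in units per milligram.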

On to `CCOc1ccc(C[C@@H]2NC(=O)CC3(CCCCC3)SSC[C@@H](C(=O)N3CCC[C@H]3C(=O)N[C@@H](CCCN=C(N)N)C(=O)NCC(N)=O)NC(=O)[C@H](CC(N)=O)NC(=O)[C@H](C(C)C)NC(=O)[C@H](Cc3ccccc3)NC2=O)cc1` (Y(Et)FVNCPRG-NH2; linker N-5 via X2), for which the Kb in the assay filed under Rattus norvegicus [1] is 87.1 nM; in the assay listed under Rattus norvegicus [3], 9.55 nM. Further, in the assay filed under Rattus norvegicus [2], the Activity worked out at 7.1 mg.
On to `CCOc1ccc(C[C@@H]2NC(=O)CC3(CCCCC3)SSC[C@@H](C(=O)N3CCC[C@H]3C(=O)N[C@H](CCCN=C(N)N)C(=O)NCC(N)=O)NC(=O)[C@H](CC(N)=O)NC(=O)[C@H](C(C)C)NC(=O)[C@H](Cc3ccccc3)NC2=O)cc1` (Y(Et)FVNCP[dR]G-NH2; linker N-5 via X2), for which the Kb in the assay on Rattus norvegicus [4] was 6.92 nM. Besides, the Activity in the assay listed under Rattus norvegicus [2] amounted to 7.57 mg.
As for `COc1ccc(C[C@@H]2NC(=O)CC(C)(C)SSC[C@@H](C(=O)N3CCC[C@H]3C(=O)N[C@H](CCCN=C(N)N)C(=O)NCC(N)=O)NC(=O)[C@H](CC(N)=O)NC(=O)[C@H](CCC(N)=O)NC(=O)[C@H](Cc3ccccc3)NC2=O)cc1`, the Kb is 57.5 nM in the assay listed under Rattus norvegicus [1], 11 nM with Rattus norvegicus [4] and 24.5 nM in the assay listed under Rattus norvegicus [3]. The Activity with Rattus norvegicus [5] was found to be 3.5 units/mg.
On to `COc1ccc(C[C@@H]2NC(=O)CC(C)(C)SSC[C@@H](C(=O)N3CCC[C@H]3C(=O)NC(CCCN=C(N)N)C(=O)NCC(N)=O)NC(=O)[C@H](CC(N)=O)NC(=O)[C@H](CCC(N)=O)NC(=O)[C@H](Cc3ccccc3)NC2=O)cc1` (stereo in doubt), for which the Kb in the assay filed under Rattus norvegicus [1] is 43.7 nM; with Rattus norvegicus [4] it was 4.9 nM; in the assay listed under Rattus norvegicus [3], 17 nM. This compound registered an Activity in the assay on Rattus norvegicus [5] of 0.46 units/mg.
`COc1ccc(C[C@@H]2NC(=O)CC3(CCCCC3)SSC[C@@H](C(=O)N3CCC[C@H]3C(=O)N[C@H](CCCN=C(N)N)C(=O)NCC(N)=O)NC(=O)[C@H](CC(N)=O)NC(=O)[C@H](CCC(N)=O)NC(=O)[C@H](Cc3ccccc3)NC2=O)cc1`: the Kb in the assay filed under Rattus norvegicus [1] is 57.5 nM; in the assay on Rattus norvegicus [4], 2.4 nM; in the assay filed under Rattus norvegicus [3], 7.41 nM. Moreover, the Activity in the assay with Rattus norvegicus [5] was 0.31 units/mg.
